CXCR6 block – inhibitors of human CXCR6 receptor. CHO-K1 PathHunter CXCR6 beta-arrestin, luminescence. inhibition, % at 20 µM. 360,000 tested, 0.36% active; in the data active means inhibition above about 34%, passing the limit was not always enough;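 further: antagonist mode with CXCL16 agonist at 10 nM final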
EBI2 block – EBI2 (human) antagonism; AID 651636; inhibition, % at 5 µM; 360,000 tested, 0.81% active; EBI2 beta-arrestin recruitment, luminescence, 7a,25-OHC stimulated; in the data active means inhibition above about 38%;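 further: enzyme fragment complementation signal reports receptor beta-arrestin coupling in cells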
Target sequence (P32249 whole entry, looked up, the tested form may be a part): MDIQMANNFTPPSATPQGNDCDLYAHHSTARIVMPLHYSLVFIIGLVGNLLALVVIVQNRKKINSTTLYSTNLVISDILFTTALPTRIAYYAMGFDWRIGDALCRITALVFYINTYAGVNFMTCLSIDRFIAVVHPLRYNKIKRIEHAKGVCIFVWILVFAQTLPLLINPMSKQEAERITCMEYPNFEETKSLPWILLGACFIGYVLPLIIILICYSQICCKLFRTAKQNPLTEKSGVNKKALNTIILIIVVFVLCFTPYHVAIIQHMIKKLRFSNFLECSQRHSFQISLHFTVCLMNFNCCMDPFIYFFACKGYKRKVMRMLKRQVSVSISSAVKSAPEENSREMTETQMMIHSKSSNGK
CCR6 antag – antagonists of human CCR6 receptor; CHO-K1 CCR6 PathHunter beta-arrestin, luminescence, CCL20-stimulated; inhibition, % at 20 µM; 340,000 tested, 0.49% active; AID 493098;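 active means compounds whose inhibition of the agonist-driven luminescence signal at 20 µM reaches about 50%, limit read from the data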;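 further: cells stimulated with CCL20 at 14 nM final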
HTR2A ag – activates the mouse 5-HT2A serotonin receptor; AID 624169; activation, % at 7.6 µM; CHO-K1 mHTR2A beta-arrestin complementation, luminescence; percent of 30 µM serotonin response; 360,000 tested, 0.66% active;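 active means activation above a run cutoff, the mean activation of all tested compounds plus 3 SD, cut at about 14% in these data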
APJ antag – blocks the human apelin receptor APJ. P35414. CHO-K1 APJ beta-arrestin complementation, luminescence. inhibition, % at 20 µM. 330,000 tested, 0.32% active. AID 2521;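 active means inhibition above about 40% at 20 µM, limit read from the data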;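 further: cells challenged with 10 nM apelin-13 agonist together with compound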
APJ agonist – activates the human apelin receptor APJ | AID 2520 | activation, % at 20 µM | 330,000 tested, 0.11% active | P35414 | CHO-K1 APJ PathHunter beta-arrestin, luminescence; 0% DMSO wells, 100% apelin;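 active means activation more than six SD over the plate average, tested at 20 µM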
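Material: CHO-K1 APJ beta-arrestin complementation cell line; Input: cell density 1000 per well; Incubation: compound stimulation 90 min at 25 °C, detection 60 min; Signal: luminescence from split beta-galactosidase complementation, Galacton Star/Emerald II substrate; Controls: DMSO-only wells as negative, 10 nM Apelin-13 as positive control.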
EBI2 conf – EBI2 (human) antagonism, single concentration confirmation. inhibition, % at 5 µM. EBI2 beta-arrestin luminescence, 7a,25-OHC antagonism. shares compounds with EBI2 block. 2,400 tested, 29% active;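 active means inhibition of at least 50%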
EBI2 ag – EBI2 agonism counter-screen. activation, % at 5 µM. shares compounds with EBI2 block. 2,400 tested, under 10 active. EBI2-expressing cells, agonist mode, luminescence, 60 min; 0% vehicle, 100% 7α,25-dihydroxycholesterol control;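 active means activation of at least 50%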
bGal counter – beta-galactosidase inhibition counter-screen; shares compounds with EBI2 block; purified beta-galactosidase, luminescent Galacton Star, 15 min; inhibition, % at 5 µM; 2,400 tested, 1% active;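 active means replicate-average signal at least 3 plate SD below neutral wells, shown as high inhibition, flagging enzyme-inhibiting false positives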;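 further: higher means stronger loss of beta-gal luminescence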
Each line names hits and unclear results; the compound was inactive in the other large screens (follow-up assays come after a bar, where shown). Most compounds without a hit are left out; they make up all but 2.1% or so of the library.

O=C(/C=C/c1ccc(Br)cc1)NCc1cccs1	EBI2 block 65 | EBI2 conf inactive | EBI2 ag inactive | bGal counter inactive
COc1ccc(/C=N/NC(=O)CNC(=O)/C=C/c2ccccc2OC)cc1	EBI2 block 77 | EBI2 conf 57 | EBI2 ag inactive | bGal counter inactive
CCCCCNC(=O)CCCCn1c(=O)[nH]c2cc(OCC)c(OCC)cc2c1=O	none
CC(C)(C)c1ccc(/C=C/C(=O)N2CCN(c3ncccn3)CC2)cc1	EBI2 block 65 | EBI2 conf 61 | EBI2 ag inactive | bGal counter inactive
CN(C)S(=O)(=O)n1cc(/C=C(\NC(=O)c2ccccc2F)C(=O)N2CCOCC2)c2ccccc21	none
O=C(CCc1ccccc1)N1CCN(C(=O)CCc2ccccc2)CC1	EBI2 block 55 (no result: APJ antag, APJ agonist) | EBI2 conf inactive | EBI2 ag inactive | bGal counter inactive
O=C(/C=C/c1ccc(Cl)cc1Cl)c1nc2ccccc2[nH]1	EBI2 block 44 | EBI2 conf inactive | EBI2 ag inactive | bGal counter inactive
COc1ccc(Nc2nc(OC)nc(OC)n2)cc1	none
CSc1ccc(-c2cccc3nncn23)cc1	none (no result: CCR6 antag, APJ antag, APJ agonist)
O=c1[nH]c(CN2CCN(S(=O)(=O)c3ccc4ccccc4c3)CC2)nc2ccccc12	EBI2 block 53 | EBI2 conf inactive | EBI2 ag inactive | bGal counter inactive
CCOC(=O)N1CCN(C(=O)c2cc3cc(F)ccc3[nH]2)CC1	EBI2 block 81 | EBI2 conf 53 | EBI2 ag inactive | bGal counter inactive
CCCOc1ccc(C(=O)CCNC(Cc2c[nH]c3ccccc23)C(=O)O)cc1 (configuration not stated)	none
O=C(/C=C/c1ccc(OCCCF)cc1)N1CCN(Cc2ccccc2)CC1	EBI2 block 88 | EBI2 conf 50 | EBI2 ag inactive | bGal counter inactive
O=C(/C=C/c1ccc(F)cc1)NCc1cccs1	none
Cc1[nH]c(-c2ccc(F)cc2)cc1C(=O)N1CCN(c2cccc(Cl)c2)CC1	EBI2 block 91 | EBI2 conf 61 | EBI2 ag inactive | bGal counter inactive
CN(C)c1cccc(NC(=O)C2(C)CC2(Cl)Cl)c1 (configuration not stated)	none
CCCn1c2ccccc2c2nnc(SCC(=O)Nc3cc(C)on3)nc21	none
COc1ccc(NCC(O)COc2ccc(C(C)(C)C)cc2)cc1 (configuration not stated)	EBI2 block 70 | EBI2 conf 52 | EBI2 ag inactive | bGal counter inactive
CCOC(=O)/C(=C\c1ccc(Cl)cc1)c1nc2sc(C)c(C)c2c(=O)[nH]1	none
COc1ccc(/C=C/C(=O)N2CCN(S(=O)(=O)c3ccccc3Br)CC2)cc1OC	EBI2 block 74 | EBI2 conf inactive | EBI2 ag inactive | bGal counter inactive
O=C(Nc1cnn(C23CC4CC(CC(C4)C2)C3)c1)c1cc(-c2ccccc2)on1	EBI2 block 63.4 | EBI2 conf inactive | EBI2 ag inactive | bGal counter inactive
Cc1ccc(S(=O)(=O)N2CCN(C(=O)/C=C/c3ccccc3)CC2)cc1C	EBI2 block 89 | EBI2 conf 76 | EBI2 ag inactive | bGal counter inactive
CCCCC(C(=O)NC1CCCC1)N(C(=O)c1snc(C(N)=O)c1N)c1ccc(F)cc1 (configuration not stated)	none
NNC(=S)Nc1ccc(S(=O)(=O)N2CCCCC2)cc1	EBI2 block 44 | EBI2 conf inactive | EBI2 ag inactive | bGal counter inactive
COc1ccc(-c2ccc(C(=O)Nc3cccc(C(F)(F)F)c3)c3occc23)c(C)c1	EBI2 block 43 (no result: CCR6 antag, APJ antag, APJ agonist) | EBI2 conf inactive | EBI2 ag inactive | bGal counter inactive
O=C(/C=C/c1ccccc1)N1CCC(Cc2ccccc2)CC1	EBI2 block 90 | EBI2 conf 77 | EBI2 ag inactive | bGal counter inactive
CCOC(=O)C1CCN(C(=O)c2cc3c(s2)-c2ccccc2OC3)CC1	EBI2 block 79 | EBI2 conf 74 | EBI2 ag inactive | bGal counter inactive
O=C(/C(=C(\O)c1ccccc1)c1nc2ccccc2[nH]1)c1ccccc1	none
CCN1CCN(C(=O)/C=C/c2ccc(F)cc2)CC1	EBI2 block 83.7 | EBI2 conf 71.2 | EBI2 ag inactive | bGal counter inactive
C=CCOc1ccc(C2=NOC(C(=O)Nc3ccc4c(c3)OCCO4)C2)cc1OC (configuration not stated)	none
Cc1sc2ncnc(SCC(=O)NCC(C)C)c2c1C	none
CC(=O)NC1=NN(C(C)=O)C(c2ccco2)S1 (configuration not stated)	none
CCOC(=O)C1=C[C@@H](c2ccccc2)N(S(=O)(=O)c2ccc(C)cc2)[C@H]1c1ccc(F)cc1	none (no result: CCR6 antag, APJ antag, APJ agonist)
CCCCn1c2ccccc2c2nnc(SCCN3CCCCC3)nc21	EBI2 block 49 | EBI2 conf inactive | EBI2 ag inactive | bGal counter inactive
OC(COc1ccc(Br)cc1)CN1CCC(Cc2ccccc2)CC1 (configuration not stated)	EBI2 block 61.1 | EBI2 conf inactive | EBI2 ag inactive | bGal counter inactive
COC(=O)[C@@]12C[C@@H](CC(=O)N3CCSCC3)C(=O)N(Cc3ccc4c(c3)OCO4)C1=CCC(C)(C)C2	none (no result: CXCR6 block, CCR6 antag, APJ antag, APJ agonist)
Clc1ccc(/C=C\c2nccc3c2[nH]c2ccccc23)cc1	EBI2 block 64.8 (no result: APJ antag, APJ agonist) | EBI2 conf inactive | EBI2 ag inactive | bGal counter inactive
O=c1[nH]c2ccc(Br)cc2o1	none (no result: APJ antag, APJ agonist)
O=S(=O)(c1ccc(NC(=S)Nc2ccc(OC(F)F)cc2)cc1)N1CCOCC1	EBI2 block 49 | EBI2 conf inactive | EBI2 ag inactive | bGal counter inactive
